Data from ChEMBL document CHEMBL5058577, “EUbOPEN Chemogenomics Library 2 (Multiplex)” (2022).

System: HEK-293T
Assay: Multiplex assay against HEK293T
Format: toxicity, cell-based
Conditions: human
Method in brief: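 Live cells carried four stains from seeding: Hoechst33342, BioTracker Green Microtubule Cytoskeleton Dye, MitoTracker Red and Annexin V Alexa Fluor 680. They were imaged on a CQ1 microscope at 37°C and 5% CO2 after compound addition. Using CellPathfinder machine-learning gating, cells were split into Hoechst high-intensity objects or normal cells, normal cells into healthy, pyknosed or fragmented nuclei, and pyknosed cells into mitotic or apoptotic; tubulin, mitochondrial-mass and membrane-permeability phenotypes are per cents of healthy-nucleus cells.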

[1] = 12 h, 1 µM, compound concentration 1 uM, replicate 1
[2] = 12 h, 1 µM, compound concentration 1 uM, replicate 2
[3] = 12 h, 10 µM, compound concentration 10 uM, replicate 1
[4] = 12 h, 10 µM, compound concentration 10 uM, replicate 2
[5] = 24 h, 1 µM, compound concentration 1 uM, replicate 1
[6] = 24 h, 1 µM, compound concentration 1 uM, replicate 2
[7] = 24 h, 10 µM, compound concentration 10 uM, replicate 1
[8] = 24 h, 10 µM, compound concentration 10 uM, replicate 2
[9] = 48 h, 1 µM, compound concentration 1 uM, replicate 1
[10] = 48 h, 1 µM, compound concentration 1 uM, replicate 2
[11] = 48 h, 10 µM, compound concentration 10 uM, replicate 1
[12] = 48 h, 10 µM, compound concentration 10 uM, replicate 2

SMILES: C[C@H](N)COC(=O)[C@@H](CCCCN)NC(=O)Cc1c(-c2ccc3ccccc3c2)[nH]c2c1ccc1ccccc12
- Population Apoptotic (%) [1]: 22%
- Population Fragmented Nuclei (%) [1]: 6%
- Population Healthy Nuclei (%) [1]: 82%
- Population Hoechst High Intensity Objects (%) [1]: 8%
- Population Membrane Permeable-Phenotype (%) [1]: 0%
- Population Mitochondria Different-Phenotype (%) [1]: 37%
- Population Mitotic Cells (%) [1]: 77%
- Population Normal (%) [1]: 91%
- Population Pyknosed Nuclei (%) [1]: 10%
- Population Tubulin-Different-Phenotype (%) [1]: 27%
- Total Cell Count [1]: 458
- Population Apoptotic (%) [2]: 51%
- Population Fragmented Nuclei (%) [2]: 8%
- Population Healthy Nuclei (%) [2]: 74%
- Population Mitochondria Different-Phenotype (%) [2]: 65%
- Population Mitotic Cells (%) [2]: 48%
- Population Pyknosed Nuclei (%) [2]: 16%
- Population Tubulin-Different-Phenotype (%) [2]: 30%
- Total Cell Count [2]: 291
- Population Apoptotic (%) [3]: 41%
- Population Fragmented Nuclei (%) [3]: 7%
- Population Healthy Nuclei (%) [3]: 78%
- Population Hoechst High Intensity Objects (%) [3]: 11%
- Population Membrane Permeable-Phenotype (%) [3]: 0%
- Population Mitochondria Different-Phenotype (%) [3]: 60%
- Population Mitotic Cells (%) [3]: 58%
- Population Normal (%) [3]: 88%
- Population Pyknosed Nuclei (%) [3]: 14%
- Population Tubulin-Different-Phenotype (%) [3]: 54%
- Total Cell Count [3]: 435
- Population Apoptotic (%) [4]: 61%
- Population Fragmented Nuclei (%) [4]: 5%
- Population Hoechst High Intensity Objects (%) [4]: 7%
- Population Mitochondria Different-Phenotype (%) [4]: 72%
- Population Mitotic Cells (%) [4]: 38%
- Population Normal (%) [4]: 93%
- Population Pyknosed Nuclei (%) [4]: 16%
- Population Tubulin-Different-Phenotype (%) [4]: 50%
- Total Cell Count [4]: 343
- Population Apoptotic (%) [5]: 25%
- Population Fragmented Nuclei (%) [5]: 9%
- Population Healthy Nuclei (%) [5]: 77%
- Population Hoechst High Intensity Objects (%) [5]: 4%
- Population Membrane Permeable-Phenotype (%) [5]: 0%
- Population Mitochondria Different-Phenotype (%) [5]: 24%
- Population Mitotic Cells (%) [5]: 75%
- Population Normal (%) [5]: 95%
- Population Pyknosed Nuclei (%) [5]: 12%
- Population Tubulin-Different-Phenotype (%) [5]: 19%
- Total Cell Count [5]: 638
- Population Apoptotic (%) [6]: 54%
- Population Fragmented Nuclei (%) [6]: 7%
- Population Healthy Nuclei (%) [6]: 80%
- Population Hoechst High Intensity Objects (%) [6]: 7%
- Population Membrane Permeable-Phenotype (%) [6]: 1%
- Population Mitochondria Different-Phenotype (%) [6]: 47%
- Population Mitotic Cells (%) [6]: 45%
- Population Normal (%) [6]: 92%
- Population Tubulin-Different-Phenotype (%) [6]: 25%
- Total Cell Count [6]: 352
- Population Apoptotic (%) [7]: 41%
- Population Fragmented Nuclei (%) [7]: 6%
- Population Healthy Nuclei (%) [7]: 78%
- Population Hoechst High Intensity Objects (%) [7]: 6%
- Population Membrane Permeable-Phenotype (%) [7]: 0%
- Population Mitochondria Different-Phenotype (%) [7]: 57%
- Population Mitotic Cells (%) [7]: 58%
- Population Normal (%) [7]: 93%
- Population Pyknosed Nuclei (%) [7]: 14%
- Population Tubulin-Different-Phenotype (%) [7]: 45%
- Total Cell Count [7]: 539
- Population Apoptotic (%) [8]: 48%
- Population Fragmented Nuclei (%) [8]: 9%
- Population Healthy Nuclei (%) [8]: 80%
- Population Hoechst High Intensity Objects (%) [8]: 7%
- Population Mitochondria Different-Phenotype (%) [8]: 54%
- Population Mitotic Cells (%) [8]: 51%
- Population Normal (%) [8]: 92%
- Population Pyknosed Nuclei (%) [8]: 10%
- Population Tubulin-Different-Phenotype (%) [8]: 42%
- Total Cell Count [8]: 439
- Population Apoptotic (%) [9]: 15%
- Population Fragmented Nuclei (%) [9]: 13%
- Population Healthy Nuclei (%) [9]: 78%
- Population Hoechst High Intensity Objects (%) [9]: 4%
- Population Membrane Permeable-Phenotype (%) [9]: 2%
- Population Mitochondria Different-Phenotype (%) [9]: 16%
- Population Mitotic Cells (%) [9]: 84%
- Population Normal (%) [9]: 95%
- Population Pyknosed Nuclei (%) [9]: 7%
- Population Tubulin-Different-Phenotype (%) [9]: 13%
- Total Cell Count [9]: 963
- Population Apoptotic (%) [10]: 37%
- Population Fragmented Nuclei (%) [10]: 11%
- Population Healthy Nuclei (%) [10]: 79%
- Population Membrane Permeable-Phenotype (%) [10]: 0%
- Population Mitochondria Different-Phenotype (%) [10]: 29%
- Population Mitotic Cells (%) [10]: 62%
- Population Pyknosed Nuclei (%) [10]: 9%
- Population Tubulin-Different-Phenotype (%) [10]: 17%
- Total Cell Count [10]: 540
- Population Apoptotic (%) [11]: 27%
- Population Fragmented Nuclei (%) [11]: 13%
- Population Healthy Nuclei (%) [11]: 78%
- Population Hoechst High Intensity Objects (%) [11]: 6%
- Population Membrane Permeable-Phenotype (%) [11]: 0%
- Population Mitochondria Different-Phenotype (%) [11]: 44%
- Population Mitotic Cells (%) [11]: 72%
- Population Normal (%) [11]: 93%
- Population Pyknosed Nuclei (%) [11]: 7%
- Population Tubulin-Different-Phenotype (%) [11]: 33%
- Total Cell Count [11]: 781
- Population Apoptotic (%) [12]: 32%
- Population Fragmented Nuclei (%) [12]: 14%
- Population Healthy Nuclei (%) [12]: 79%
- Population Hoechst High Intensity Objects (%) [12]: 4%
- Population Mitochondria Different-Phenotype (%) [12]: 43%
- Population Mitotic Cells (%) [12]: 67%
- Population Normal (%) [12]: 95%
- Population Pyknosed Nuclei (%) [12]: 6%
- Population Tubulin-Different-Phenotype (%) [12]: 35%
- Total Cell Count [12]: 681
